Paper PMC9073569 (JAMA Network Open, 2022)
Where two headings read alike, the source gives them in different places.

Legend:
[1] = test system: moderate to severe pruritus in patients receiving hemodialysis; experiment: 24-hour Worst Itching Intensity Numerical Rating Scale; assay type: in vivo, Japanese patients; conditions: week 8; for proportion of 4-point improvement in the NRS score: placebo 36%; for proportion of 3-point improvement in the NRS score: placebo 50%
Procedure, shortened: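 Adults aged 20 or older with ESKD on hemodialysis 3 times weekly for at least 12 weeks, with weekly mean NRS above 4, were randomized double-blind. Test compound or placebo was given IV after each dialysis session for 8 weeks. Worst itch over the prior 24 h (0–10) was logged daily in an e-diary and averaged weekly. Proportions improving ≥3 or ≥4 points at week 8 were compared with placebo by Fisher exact test.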

[2] = test system: patients with pruritus receiving hemodialysis; assay type: in vivo, Japanese patients; conditions: for Constipation / Death / Malaise / Other serious adverse drug reactions / Pyrexia: placebo 0; for Adverse events leading to Discontinuation / Nausea: placebo 1 (2); for Adverse events leading to Interruption / Arthralgia / Blood pressure decreased / Other serious adverse events: placebo 2 (3); for Dizziness / Procedural hypotension / Somnolence / Vomiting: placebo 3 (5); for Adverse drug reactions / Nasopharyngitis: placebo 7 (11); for Adverse events: placebo 42 (67); for drug-related serious AEs (kind of event): patients recovered after discontinuing or suspending use of the study drug
[3] = Plasma concentrations of difelikefalin; assay type: in vivo, Japanese patients; conditions: weeks 1, 4, and 7; LC-MS/MS
Procedure, shortened: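 Test compound was given IV at 0.25, 0.5 or 1.0 μg/kg after each hemodialysis session, 3 times weekly, with volume set by dry weight. Plasma was sampled before the first dialysis (weeks 1, 2, 4, 7, 8), 5 min post-dose (weeks 1, 4, 7), before the second dialysis (weeks 1, 4, 7) and 1 h post-dose (week 7). Assay was LC-MS/MS; summaries included geometric means and geometric CV.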

[4] = cited from earlier work
[5] = test system: pruritus in patients receiving hemodialysis; conditions: 0.5, 1.0, and 1.5 μg/kg; previous phase 2 trial in the US; cited from earlier work
[6] = 0.25 μg/kg iv 3 times a week, 8 weeks, n = 61
[7] = 0.5 μg/kg iv 3 times a week, 8 weeks, n = 61
[8] = 1.0 μg/kg iv 3 times a week, 8 weeks, n = 62

With difelikefalin the “proportion of 4-point improvement in the NRS score” value (shortened to “proportion of 4-point improvement”) ([1]; 0.25 μg/kg iv 3 times a week, n = 20 of 59) was 34%, the “proportion of 3-point improvement in the NRS score” value (“proportion of 3-point improvement” for short) ([1]; 0.25 μg/kg iv 3 times a week, n = 31 of 59) was 53% and the “proportion of 4-point improvement” value ([1]; 0.5 μg/kg iv 3 times a week, n = 27 of 53) was 51%. For the same substance, the “proportion of 3-point improvement” value ([1]; 0.5 μg/kg iv 3 times a week, n = 32 of 53) was 60%, the “proportion of 4-point improvement” value ([1]; 1.0 μg/kg iv 3 times a week, n = 23 of 53) was 43% and the “proportion of 3-point improvement” value ([1]; 1.0 μg/kg iv 3 times a week, n = 30 of 53) was 57%. The Constipation [2, 6] was 5 (8) No. (%), the Death [2, 6] was 0 No. (%) and the Malaise [2, 6] was 2 (3) No. (%). The “Other serious adverse drug reactions” value [2, 6] was 0 No. (%), the Pyrexia [2, 6] was 2 (3) No. (%) and the “Adverse events leading to Discontinuation” value [2, 6] was 0 No. (%). For the same substance, the Nausea [2, 6] was 0 No. (%), the “Adverse events leading to Interruption” value [2, 6] was 0 No. (%) and the Arthralgia [2, 6] was 3 (5) No. (%). For the same substance, the Blood pressure decreased [2, 6] was 0 No. (%), the “Other serious adverse events” value [2, 6] was 3 (5) No. (%) and the Dizziness [2, 6] was 3 (5) No. (%). For the same substance, the Procedural hypotension [2, 6] was 4 (7) No. (%), the Somnolence [2, 6] was 2 (3) No. (%) and the Vomiting [2, 6] was 1 (2) No. (%). The Adverse drug reactions [2, 6] was 9 (15) No. (%), the Nasopharyngitis [2, 6] was 8 (13) No. (%) and the Adverse events [2, 6] was 44 (72) No. (%). For the same substance, the “drug-related serious AEs (kind of event)” value ([2]; 0.5 μg/kg group) was “Altered state of consciousness”, the Constipation [2, 7] was 3 (5) No. (%) and the Death [2, 7] was 0 No. (%). The Malaise [2, 7] was 2 (3) No. (%), the “Other serious adverse drug reactions” value [2, 7] was 1 (2) No. (%) and the Pyrexia [2, 7] was 4 (7) No. (%). For the same substance, the “Adverse events leading to Discontinuation” value [2, 7] was 4 (7) No. (%), the Nausea [2, 7] was 1 (2) No. (%) and the “Adverse events leading to Interruption” value [2, 7] was 5 (8) No. (%). For the same substance, the Arthralgia [2, 7] was 5 (8) No. (%), the Blood pressure decreased [2, 7] was 4 (7) No. (%) and the “Other serious adverse events” value [2, 7] was 8 (13) No. (%). The Dizziness [2, 7] was 3 (5) No. (%), the Procedural hypotension [2, 7] was 3 (5) No. (%) and the Somnolence [2, 7] was 3 (5) No. (%). For the same substance, the Vomiting [2, 7] was 1 (2) No. (%), the Adverse drug reactions [2, 7] was 9 (15) No. (%) and the Nasopharyngitis [2, 7] was 6 (10) No. (%). For the same substance, the Adverse events [2, 7] was 47 (77) No. (%), the “drug-related serious AEs (kind of event)” value ([2]; 1.0 μg/kg group) was “obstruction in the small intestine” and the Constipation [2, 8] was 7 (11) No. (%). The Death [2, 8] was 0 No. (%), the Malaise [2, 8] was 4 (6) No. (%) and the “Other serious adverse drug reactions” value [2, 8] was 1 (2) No. (%). For the same substance, the Pyrexia [2, 8] was 0 No. (%), the “Adverse events leading to Discontinuation” value [2, 8] was 5 (8) No. (%) and the Nausea [2, 8] was 4 (6) No. (%). For the same substance, the “Adverse events leading to Interruption” value [2, 8] was 5 (8) No. (%), the Arthralgia [2, 8] was 2 (3) No. (%) and the Blood pressure decreased [2, 8] was 3 (5) No. (%). For the same substance, the “Other serious adverse events” value [2, 8] was 5 (8) No. (%), the Dizziness [2, 8] was 5 (8) No. (%) and the Procedural hypotension [2, 8] was 2 (3) No. (%). For the same substance, the Somnolence [2, 8] was 6 (10) No. (%), the Vomiting [2, 8] was 4 (6) No. (%) and the Adverse drug reactions [2, 8] was 17 (27) No. (%). The Nasopharyngitis [2, 8] was 3 (5) No. (%), the Adverse events ([2]; 1.0 μg/kg iv 3 times a week, 8 weeks, n = 62, P = .02) was 53 (85) No. (%) and the “changes in clinical laboratory tests, vital signs, and 12-lead electrocardiogram” value ([2]; 0.25, 0.5 and 1.0 μg/kg iv 3 times a week, 8 weeks) was “No notable changes”. The “plasma difelikefalin concentrations in relation to body weight classification” value [3] was “No significant differences”, the “transfer to the CNS” value [4] was “limited” and the “dose response in relation to efficacy” value [5] was “no clear dose response”.
